Data taken from the RNAGym collection of RNA variant scans (doi:10.1126/science.aae0568).
This sample holds only a part of the variants without activity.

B1: tRNA (parent)
chain: GUUCCGUUGGCGUAAUGGUAACGCGUCUCCCUCCUAAGGAGAAGACUGCGGGUUCGAGUCCCGUACGGAACG

Variants of: B1
Assay: yeast fitness relative to wild type (ratio to wild type); higher = fitter; tRNA-Arg(CCU), competitive growth, 37 C, YPD
Summary of the method: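 Gene amplicons from the start population and from each of six end populations were read by 100-nucleotide paired-end sequencing. Those end populations came from pooled Saccharomyces cerevisiae strains carrying tRNA-Arg(CCU) gene variants at the native locus, competed in YPD at 37°C for 24 hours. Fitness relative to wild type was worked out from changes in genotype frequencies. Genotypes needed ≥ 100 starting reads, and estimates < 0.5 were set to 0.5.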
In the case of G9A G44A, the yeast fitness is reported as 0.983. With G9A U13C the yeast fitness was 0.893. Work on G9A U26G C55G yielded a yeast fitness of 0.57. With G9A G56C the yeast fitness was 0.563. Variant G9A G52C has a yeast fitness of 0.641. For G9A U26A A43U C55U, the yeast fitness was ≤ 0.5. For G9A U13A U47A C60A, the yeast fitness was ≤ 0.5. With G9A U19C C49G the yeast fitness was 0.634. With G9A U13A U19C C30U C61A the yeast fitness was ≤ 0.5. For G9A G17U U35A G52A U59C C66A G67A, the yeast fitness was ≤ 0.5. With G9A G10C G25C C33U the yeast fitness was ≤ 0.5. For G9A G17C C29G C49G, the yeast fitness was ≤ 0.5. Work on G9A G10C C11U U16G G41A yielded a yeast fitness of 0.597. In the case of G9A G25A A40C C46U, the yeast fitness is reported as 0.727. Variant G9A G68C has a yeast fitness of 0.857. With G9A U16C C29G U53A the yeast fitness was ≤ 0.5. In the case of G9A G18A C24U A57C, the yeast fitness is reported as ≤ 0.5. With G9A G48C U53G the yeast fitness was ≤ 0.5. With G9A C66U the yeast fitness was 0.898. For G9A U16C U19G C27A C33U U53C A65U C66U, the yeast fitness was ≤ 0.5. For G9A G12C A14C G50C, the yeast fitness was 0.594. For G9A U16C U32G G48C G58C, the yeast fitness was ≤ 0.5. G9A U16C A69C showed a yeast fitness of 0.763. G9A G48A G63A A69U showed a yeast fitness of 0.764. In the case of G9A C60U, the yeast fitness is reported as 0.742. For G9A G10C A20G G25C C33U, the yeast fitness was ≤ 0.5. G9A G12C A14C G23A G50C showed a yeast fitness of 0.56. Work on G9A G23A A36G yielded a yeast fitness of 0.652. In the case of G9A U16A G23C C24A U28G C34U A37U, the yeast fitness is reported as ≤ 0.5. For G9A G18A G25C C30U, the yeast fitness was ≤ 0.5. With G9A C60U U64G the yeast fitness was 0.696. Work on G9A G50C A69U yielded a yeast fitness of 0.752. In the case of G9A G12C C31A C33G A45G G67U, the yeast fitness is reported as ≤ 0.5. For G9A G17C G52A C55A, the yeast fitness was ≤ 0.5. In the case of G9A G12C G17A C22G C30U C34G U59G A70U, the yeast fitness is reported as ≤ 0.5. G9A G39C C62G U64C gave a yeast fitness of 0.568. G9A G48C G68C gave a yeast fitness of 0.603. With G9A G48C the yeast fitness was 0.985. With G9A G48A the yeast fitness was 0.955. Variant G9A U19A A65C has a yeast fitness of 0.746. G9A C66G G68C showed a yeast fitness of 0.571. In the case of G9A G25C U26A C30U, the yeast fitness is reported as ≤ 0.5. G9A U26G showed a yeast fitness of 0.967. With G9A G38A the yeast fitness was 0.976. With G9A G18C G39C A69U the yeast fitness was ≤ 0.5. In the case of G9A G25C U26G C46G A70U, the yeast fitness is reported as ≤ 0.5. With G9A G17C G56C the yeast fitness was 0.589. For G9A G10A C34U C66U, the yeast fitness was ≤ 0.5. In the case of G9A G23A C27A, the yeast fitness is reported as ≤ 0.5. G9A U16C C30G C34G A40G C61A C62U G63C showed a yeast fitness of 0.666. G9A G44C G58A gave a yeast fitness of 0.766. In the case of G9A U13A A15G C27U, the yeast fitness is reported as ≤ 0.5. With G9A G12C C22U the yeast fitness was 0.591. With G9A U19C C33U A40U U59A the yeast fitness was ≤ 0.5. For G9A G10A A21G A57G C66U, the yeast fitness was ≤ 0.5. In the case of G9A G12C U13A G25A C30G C66A, the yeast fitness is reported as ≤ 0.5. With G9A G12C U13A G25A C30G C66U the yeast fitness was ≤ 0.5. In the case of G9A G18A C27U A42U, the yeast fitness is reported as 0.652. With G9A G25A U35G the yeast fitness was ≤ 0.5. For G9A U16C U28G U59A, the yeast fitness was ≤ 0.5. For G9A G23A C29U A43G G68U, the yeast fitness was ≤ 0.5. With G9A G39A the yeast fitness was 0.999. With G9A G17C C49G the yeast fitness was ≤ 0.5. With G9A G50C C62G C66U the yeast fitness was 0.687. For G9A U16C A20G A42G G68U, the yeast fitness was ≤ 0.5. With G9A G12U A14U C31G A69U the yeast fitness was ≤ 0.5. In the case of G9A G23C G39C, the yeast fitness is reported as ≤ 0.5. In the case of G9A U19A C49G U59C, the yeast fitness is reported as ≤ 0.5. For G9A G10C C11U U16G G41A G48A A65U, the yeast fitness was ≤ 0.5. G9A C61G showed a yeast fitness of 0.705. For G9A G17C A20U U54A C61U, the yeast fitness was ≤ 0.5. With G9A G23C U64A the yeast fitness was ≤ 0.5. In the case of G9A U19G A45G, the yeast fitness is reported as 0.528. With G9A G23U A42C the yeast fitness was ≤ 0.5. Work on G9A G50A yielded a yeast fitness of 1. For G9A U19G A37C A43U C46G G68A, the yeast fitness was ≤ 0.5. Variant G9A C60G A70U has a yeast fitness of 0.584. For G9A G51A, the yeast fitness was 0.919. In the case of G9A G12A, the yeast fitness is reported as 0.927. Work on G9A G12C yielded a yeast fitness of 0.943. For G9A G56C C61U, the yeast fitness was 0.603. For G9A G12C U13A G25A C30G, the yeast fitness was ≤ 0.5. In the case of G9A G25C C62U, the yeast fitness is reported as 0.712. For G9A G12U A14U, the yeast fitness was ≤ 0.5. In the case of G9A G38C G41C U54A, the yeast fitness is reported as ≤ 0.5. For G9A G41A A69C, the yeast fitness was 0.558. With G9A G10A C31G G44A the yeast fitness was ≤ 0.5. In the case of G9A G56U G58A, the yeast fitness is reported as 0.563. For G9A G10A C31G A65U, the yeast fitness was ≤ 0.5. In the case of G9A G39C A43C A57C, the yeast fitness is reported as ≤ 0.5. In the case of G9A G38A A65U, the yeast fitness is reported as 0.565. Work on G9A G56A G67A yielded a yeast fitness of 0.632. Work on G9A G58C U59C yielded a yeast fitness of 0.632. For G9A G12C G17A C22G C30U C34G, the yeast fitness was ≤ 0.5. Variant G9A G67A has a yeast fitness of 0.883. G9A G67C gave a yeast fitness of 0.932. For G9A G25C C30U, the yeast fitness was 0.679. Variant G9A U13C U19C has a yeast fitness of 0.907. In the case of G9A G23A, the yeast fitness is reported as 0.825. With G9A G10C U19A the yeast fitness was ≤ 0.5. In the case of G9A G25A C49U, the yeast fitness is reported as 0.773. Work on G9A G10A yielded a yeast fitness of 0.577. In the case of G9A G48C A70C, the yeast fitness is reported as 1.08. Variant G9A G39A G63C has a yeast fitness of 0.556. Work on G9A U16C A57G yielded a yeast fitness of 0.598. In the case of G9A G39A A45G G50A A69U, the yeast fitness is reported as 0.548. For G9A G10A C46G, the yeast fitness was ≤ 0.5. For G9A G48C G52A, the yeast fitness was ≤ 0.5. G9A G63A gave a yeast fitness of 1.06. With G9A G10C C11U U16G G41A A70G the yeast fitness was ≤ 0.5. For G9A G12U A14U C27G G39A G67A, the yeast fitness was ≤ 0.5. For G9A U19C G23C U59A G68C, the yeast fitness was ≤ 0.5. For G9A G23A C27A G67C, the yeast fitness was ≤ 0.5. Variant G9A G18C has a yeast fitness of 0.643. Variant G9A G17C has a yeast fitness of 0.668. With G9A U19C G23C C49U the yeast fitness was ≤ 0.5. With G9A U26G C46U the yeast fitness was 0.726. Variant G9A G25A has a yeast fitness of 0.978. With G9A U16C U32G G48C the yeast fitness was ≤ 0.5. Work on G9A G48A A69U yielded a yeast fitness of 1.07. Variant G9A G48A A69C has a yeast fitness of 0.87. For G9A G10A C31G, the yeast fitness was ≤ 0.5. For G9A G48A A70U, the yeast fitness was 1.25. With G9A G10A C60U A69C the yeast fitness was 0.618. In the case of G9A U13A C46U, the yeast fitness is reported as 0.708. With G9A G25C C60G the yeast fitness was ≤ 0.5. With G9A G41C the yeast fitness was 0.899. G9A U13C C29G A69U gave a yeast fitness of 0.53. Variant G9A G10A C11U has a yeast fitness of 0.668. G9A G58U A70G showed a yeast fitness of 0.984. In the case of G9A G12U A14U U32G U53A, the yeast fitness is reported as ≤ 0.5. G9A U19G A57G gave a yeast fitness of 0.503. With G9A G44A C55A A57U the yeast fitness was ≤ 0.5. In the case of G9A G10C C60U U64G, the yeast fitness is reported as ≤ 0.5. With G9A G10A G25A C31G G52A C61U the yeast fitness was ≤ 0.5. With G9A G12A C30G U32C G50A the yeast fitness was 0.554. With G9A G12U A14U C34A A65C the yeast fitness was ≤ 0.5. In the case of G9A U26A A36U A40C A65U, the yeast fitness is reported as ≤ 0.5. G9A U19A A43G A69C showed a yeast fitness of 0.541. G9A U19C A69C showed a yeast fitness of 0.834. In the case of G9A G51A A57G, the yeast fitness is reported as ≤ 0.5. With G9A C55U A70G the yeast fitness was 0.536. Work on G9A C55U A70U yielded a yeast fitness of 0.623. G9A G12C C31A C33G A45G showed a yeast fitness of 0.611. For G9A U19G C66U, the yeast fitness was 0.64. In the case of G9A U13C C29G, the yeast fitness is reported as ≤ 0.5. With G9A U19C G23C the yeast fitness was ≤ 0.5. With G9A G12A C29G A65U the yeast fitness was ≤ 0.5. For G9A G25A C61A, the yeast fitness was ≤ 0.5. With G9A G39C C66U the yeast fitness was 0.606. G9A U16G gave a yeast fitness of 0.799. Work on G9A U26A U28C C55U G58A U59C yielded a yeast fitness of 0.555. With G9A G12A C27G the yeast fitness was ≤ 0.5. G9A G58A G67A showed a yeast fitness of 0.959. For G9A G12C C31A C33G A45G C66U G68C, the yeast fitness was ≤ 0.5. G9A C62A gave a yeast fitness of 0.842. In the case of G9A G12C G17A C22G C30U C34G U59G, the yeast fitness is reported as ≤ 0.5. Variant G9A U26A A43U has a yeast fitness of 0.616. In the case of G9A C60G G67A, the yeast fitness is reported as ≤ 0.5. In the case of G9A G58C, the yeast fitness is reported as 0.895. For G9A U13A U32A, the yeast fitness was 0.839. In the case of G9A G10A C31G G52A C60U, the yeast fitness is reported as ≤ 0.5. Variant G9A U19C has a yeast fitness of 0.983. G9A U19G showed a yeast fitness of 0.848. G9A U19A gave a yeast fitness of 1.04. For G9A G12A C22G A43G C46G C66U, the yeast fitness was ≤ 0.5. In the case of G9A G52A G56U, the yeast fitness is reported as ≤ 0.5.
